ChEMBL document CHEMBL1122848, “5-(Haloalkyl)-2'-deoxyuridines: a novel type of potent antiviral nucleoside analogue” (1985)
≈ marks a conversion by molar mass, not a printed value.

Tests used:
Human alphaherpesvirus 1 = assay: Minimum inhibitory concentration against HSV-1.; type: functional
In short: (§1)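 CPE-inhibition assay in HEp-2 cells. Compound was serially diluted 3-fold in E-MEM, then virus (HSV-1 Brand or HSV-2 K979) and a cell suspension in E-MEM plus 15% FCS were added together. Virus input gave 90–100% CPE in infected controls after 3 days. Plates were then fixed and stained, and CPE was scored.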

HEp-2 = assay: Minimum toxic effect against HEp-2 cells.; type: functional, Homo sapiens
In short: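 Uninfected HEp-2 cells were exposed to 3-fold serial dilutions of compound in E-MEM with FCS, run alongside the CPE assay. Cell density was set to reach a monolayer in 1–2 days. Plates were fixed and stained at 3 days. MTC is the lowest concentration causing visible toxic effects.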

Human alphaherpesvirus 2 = assay: Minimum inhibitory concentration against HSV-2.; type: functional; in short: as §1
Mus musculus [1] = assay: In vivo evaluation for the percent survivors in systemic HSV-1 infection of Mice administered through intraperitoneal at a dose 1 mg/kg per day; type: functional
In short: (§2)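 Systemic infection model in hairless (hr/hr) mice weighing 18–20 g, twelve per group. Mice were inoculated i.p. with HSV-1 (Brand) at 2 × 10⁵ PFU/0.2 mL per mouse. Compound was given twice a day i.p. or by oral gavage at the stated daily dose. Read-out was percent survivors.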

Mus musculus [2] = assay: In vivo evaluation for the percent survivors in systemic HSV-1 infection of Mice administered through intraperitoneal at a dose 5 mg/kg per day; type: functional; in short: as §2
Mus musculus [3] = assay: In vivo evaluation for the percent survivors in systemic HSV-1 infection of Mice administered through oral route at a dose 5 mg/kg per day; type: functional; in short: as §2
Mus musculus [4] = assay: In vivo evaluation for the percent survivors in systemic HSV-1 infection of Mice administered through oral route at a dose 2.5 mg/kg per day; type: functional; in short: as §2
Mus musculus [5] = assay: In vivo evaluation for the percent survivors in systemic HSV-1 infection of Mice administered through at a dose 25 mg/kg per day; type: functional; in short: as §2
Mus musculus [6] = assay: In vivo evaluation for the percent survivors in systemic HSV-1 infection of Mice administered through intraperitoneal at a dose 50 mg/kg per day; type: functional; in short: as §2
Mus musculus [7] = assay: In vivo evaluation for the percent survivors in systemic HSV-1 infection of Mice administered through intraperitoneal at a dose 100 mg/kg per day; type: functional; in short: as §2
Mus musculus [8] = assay: In vivo evaluation for the percent survivors in systemic HSV-1 infection of Mice administered through intraperitoneal at a dose 10 mg/kg per day; type: functional; in short: as §2
Mus musculus [9] = assay: In vivo evaluation for the percent survivors in systemic HSV-1 infection of Mice administered through oral route at a dose 50 mg/kg per day; type: functional; in short: as §2
Mus musculus [10] = assay: In vivo evaluation for the percent survivors in systemic HSV-1 infection of Mice administered through oral route at a dose 25 mg/kg per day; type: functional; in short: as §2
Mus musculus [11] = assay: Effect of delayed treatment on mortality of systemically infected mice at 25 mg/kg per day administered through oral route after 24 hr of start of treatment; type: functional
In short: (§3)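 Hairless (hr/hr) mice, 18–20 g, ten per group, inoculated intraperitoneally with HSV-1 strain Brand at 2 × 10⁵ PFU/0.2 mL per mouse. Dosing was 25 mg/kg per day, given twice daily either intraperitoneally or orally by gavage. Treatment started at 3, 24, 48 or 72 h post-infection. Read-out was percent survivors.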

Mus musculus [12] = assay: In vivo evaluation for the percent survivors in systemic HSV-1 infection of Mice administered intraperitoneally at a dose 50 mg/kg per day; type: functional; details: route intraperitoneal; in short: as §2
Mus musculus [13] = assay: In vivo evaluation for the percent survivors in systemic HSV-1 infection of Mice administered intraperitoneally at a dose 5 mg/kg per day; type: functional; details: route intraperitoneal; in short: as §2
Mus musculus [14] = assay: Effect of delayed treatment on mortality of systemically infected mice at 25 mg/kg per day administered through oral route after 48 hr of start of treatment; type: functional; in short: as §3
Mus musculus [15] = assay: In vivo evaluation for the percent survivors in systemic HSV-1 infection of Mice administered intraperitoneally at a dose 25 mg/kg per day; type: functional; details: route intraperitoneal; in short: as §2
Mus musculus [16] = assay: Effect of delayed treatment on mortality of systemically infected mice at 25 mg/kg per day administered Intraperitoneally after 48 hr of start of treatment; type: functional; details: route intraperitoneal; in short: as §3
Mus musculus [17] = assay: Effect of delayed treatment on mortality of systemically infected mice at 25 mg/kg per day administered Intraperitoneally after 72 hr of start of treatment; type: functional; details: route intraperitoneal; in short: as §3
Mus musculus [18] = assay: Effect of delayed treatment on mortality of systemically infected mice at 25 mg/kg per day administered through oral route after 72 hr of start of treatment; type: functional; in short: as §3
Mus musculus [19] = assay: Effect of delayed treatment on mortality of systemically infected mice at 25 mg/kg per day administered Intraperitoneally after 24 hr of start of treatment; type: functional; details: route intraperitoneal; in short: as §3
Mus musculus [20] = assay: In vivo evaluation for the percent survivors in systemic HSV-1 infection of Mice administered intraperitoneally at a dose 1 mg/kg per day; type: functional; details: route intraperitoneal; in short: as §2
Mus musculus [21] = assay: In vivo evaluation for the percent survivors in systemic HSV-1 infection of Mice administered intraperitoneally at a dose 10 mg/kg per day; type: functional; details: route intraperitoneal; in short: as §2
Mus musculus [22] = assay: Effect of delayed treatment on mortality of systemically infected mice at 25 mg/kg per day administered through oral route after 3 hr of start of treatment; type: functional; in short: as §3
Mus musculus [23] = assay: Effect of delayed treatment on mortality of systemically infected mice at 25 mg/kg per day administered Intraperitoneally after 3 hr of start of treatment; type: functional; details: route intraperitoneal; in short: as §3
Mus musculus [24] = assay: In vivo evaluation for the percent survivors in systemic HSV-1 infection of Mice administered intraperitoneally at a dose 100 mg/kg per day; type: functional; details: route intraperitoneal; in short: as §2

Row | SMILES | MIC (Human alphaherpesvirus 1) [µg/mL] | MTC (HEp-2) [µg/mL] | MIC (Human alphaherpesvirus 2) [µg/mL] | also measured
1 | O=c1nc2c(cn1[C@H]1C[C@H](O)[C@@H](CO)O1)CCO2 | > 100 | 330 | > 100 | –
2 | O=c1[nH]c(=O)n(C2CC(O)C(CI)O2)cc1CCI (stereo not given) | 30 (≈ 61 µM) | 100 | > 100 | –
3 | O=C([O-])P(=O)([O-])[O-].[Na+].[Na+].[Na+] [FOSCARNET SODIUM] | 10 | 330 | 30 | –
4 | Nc1nc2c(ncn2COCCO)c(=O)[nH]1 [ACYCLOVIR] | 0.3 (≈ 1.33 µM) | 330 | 3 (≈ 13.3 µM) | Survivors (Mus musculus [1]): 54%; Survivors (Mus musculus [2]): 75%; Survivors (Mus musculus [3]): 9%; Survivors (Mus musculus [4]): 0%; Survivors (Mus musculus [5]): 100%; Survivors (Mus musculus [6]): 100%; Survivors (Mus musculus [7]): 91%; Survivors (Mus musculus [8]): 83%; Survivors (Mus musculus [9]): 92%; Survivors (Mus musculus [10]): 55%
5 | O=c1[nH]c(=O)n([C@@H]2C[C@H](O)[C@@H](CO)O2)cc1CCCl | 3 (≈ 10.3 µM) | 100 | 100 (≈ 344 µM) | –
6 | O=c1[nH]c(=O)n(C2CC(O)C(CCl)O2)cc1CCCCl (stereo not given) | > 100 | 330 | > 100 | –
7 | O=c1[nH]c(=O)n(C2CC(O)C(CBr)O2)cc1CCBr (stereo not given) | 30 (≈ 75.4 µM) | 330 | 100 (≈ 251 µM) | –
8 | COC(=O)/C=C/c1cn([C@H]2C[C@H](O)[C@@H](CO)O2)c(=O)[nH]c1=O | 0.3 (≈ 0.961 µM) | 100 | 30 (≈ 96.1 µM) | –
9 | O=c1[nH]c(=O)n([C@H]2C[C@H](O)[C@@H](CO)O2)cc1CCI | 1 (≈ 2.62 µM) | 330 | 30 (≈ 78.5 µM) | –
10 | O=c1[nH]c(=O)n([C@H]2C[C@H](O)[C@@H](CO)O2)cc1CCCO | > 100 | 330 | > 100 | –
11 | O=c1[nH]c(=O)n([C@H]2C[C@H](O)[C@@H](CO)O2)cc1CCCCl | 0.3 (≈ 0.984 µM) | 100 | 30 (≈ 98.4 µM) | –
12 | O=c1[nH]c(=O)n([C@H]2C[C@H](O)[C@@H](CO)O2)cc1I [IDOXURIDINE] | 0.3 (≈ 0.847 µM) | 100 | 0.3 (≈ 0.847 µM) | –
13 | Nc1ncnc2c1ncn2[C@@H]1O[C@H](CO)[C@@H](O)[C@@H]1O [VIDARABINE] | 10 (≈ 37.4 µM) | 100 | 10 (≈ 37.4 µM) | –
14 | O=c1[nH]c(=O)n([C@@H]2C[C@H](O)[C@@H](CO)O2)cc1CCBr | 3 (≈ 8.95 µM) | 330 | > 100 | –
15 | O=c1[nH]c(=O)n([C@H]2C[C@H](O)[C@@H](CO)O2)cc1CCBr | 3 (≈ 8.95 µM) | 100 | 100 (≈ 298 µM) | –
16 | O=c1[nH]c(=O)n([C@H]2C[C@H](O)[C@@H](CO)O2)cc1/C=C/Br [BRIVUDINE] | 0.003 (≈ 0.00901 µM) | 100 | 3 (≈ 9.01 µM) | Survivors (Mus musculus [1]): 33%; Survivors (Mus musculus [2]): 25%; Survivors (Mus musculus [3]): 0%; Survivors (Mus musculus [4]): 0%; Survivors (Mus musculus [5]): 8%; Survivors (Mus musculus [6]): 33%; Survivors (Mus musculus [7]): 33%; Survivors (Mus musculus [8]): 18%; Survivors (Mus musculus [9]): 8%; Survivors (Mus musculus [10]): 0%
17 | O=c1[nH]c(=O)n([C@H]2C[C@H](O)[C@@H](CO)O2)cc1CCCl | 0.03 (≈ 0.103 µM) | 330 | 3 (≈ 10.3 µM) | Survivors (Mus musculus [11]): 90%; Survivors (Mus musculus [12]): 92%; Survivors (Mus musculus [13]): 92%; Survivors (Mus musculus [14]): 100%; Survivors (Mus musculus [15]): 83%; Survivors (Mus musculus [16]): 80%; Survivors (Mus musculus [3]): 67%; Survivors (Mus musculus [4]): 82%; Survivors (Mus musculus [17]): 60%; Survivors (Mus musculus [18]): 70%; Survivors (Mus musculus [19]): 100%; Survivors (Mus musculus [20]): 75%; Survivors (Mus musculus [21]): 91%; Survivors (Mus musculus [22]): 80%; Survivors (Mus musculus [23]): 100%; Survivors (Mus musculus [24]): 100%; Survivors (Mus musculus [9]): 100%; Survivors (Mus musculus [10]): 100%
18 | O=c1[nH]c(=O)n(C2CC(O)C(CCl)O2)cc1CCCl (stereo not given) | 100 (≈ 323 µM) | 330 | > 100 | –
19 | O=c1[nH]c(=O)n([C@H]2C[C@H](O)[C@@H](CO)O2)cc1CCO | 100 (≈ 367 µM) | 330 | 100 (≈ 367 µM) | –
